Only some compounds are listed: those with a hit (about 3% of all), similar ones and a draw of the others.
MITF TRPM1 HTS: activators of MITF-driven TRPM1 promoter reporter, primary screen, cell-based, SK-MEL-5, luciferase, single point. SK-MEL-5 TRPM1-promoter luciferase, 24 h; % of positive control, neutral wells = 0. activation, % at 12.5 µM. 300,000 tested, 0.75% active. AID 588334, 2011;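 active means mean activation of at least 80% with every replicate also reaching 80%; inconclusive means mean reaches 80% but some replicate falls short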;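 further: 0% = neutral control wells and 100% = parthenolide positive control wells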
Casp6 inh: human caspase-6 inhibitors, primary screen, biochemical, VEID-R110 fluorescence, single point, set 2; 350,000 tested, 0.53% active; AID 686996, 2013; P55212; inhibition, % at 12.5 µM; purified caspase-6, Z-VEID-R110 cleavage fluorescence;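 active means mean inhibition across replicates at least about 35%, with every replicate also reaching that limit, limit read from the data; inconclusive means only one of the two criteria met; inactive means neither criterion met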;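 further: 0% = median of neutral control wells and 100% = no fluorescence left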
NSD2 HMT inh: NSD2 histone methyltransferase inhibitors, primary screen, biochemical, AlphaScreen, single concentration, set 2. Histone-lysine N-methyltransferase NSD2 (Homo sapiens), O96028. NSD2 peptide methylation, 120 min. inhibition, % at 12.5 µM. 310,000 tested, 0.54% active; in the data active means inhibition above about 50%
Target sequence (O96028 whole entry, looked up): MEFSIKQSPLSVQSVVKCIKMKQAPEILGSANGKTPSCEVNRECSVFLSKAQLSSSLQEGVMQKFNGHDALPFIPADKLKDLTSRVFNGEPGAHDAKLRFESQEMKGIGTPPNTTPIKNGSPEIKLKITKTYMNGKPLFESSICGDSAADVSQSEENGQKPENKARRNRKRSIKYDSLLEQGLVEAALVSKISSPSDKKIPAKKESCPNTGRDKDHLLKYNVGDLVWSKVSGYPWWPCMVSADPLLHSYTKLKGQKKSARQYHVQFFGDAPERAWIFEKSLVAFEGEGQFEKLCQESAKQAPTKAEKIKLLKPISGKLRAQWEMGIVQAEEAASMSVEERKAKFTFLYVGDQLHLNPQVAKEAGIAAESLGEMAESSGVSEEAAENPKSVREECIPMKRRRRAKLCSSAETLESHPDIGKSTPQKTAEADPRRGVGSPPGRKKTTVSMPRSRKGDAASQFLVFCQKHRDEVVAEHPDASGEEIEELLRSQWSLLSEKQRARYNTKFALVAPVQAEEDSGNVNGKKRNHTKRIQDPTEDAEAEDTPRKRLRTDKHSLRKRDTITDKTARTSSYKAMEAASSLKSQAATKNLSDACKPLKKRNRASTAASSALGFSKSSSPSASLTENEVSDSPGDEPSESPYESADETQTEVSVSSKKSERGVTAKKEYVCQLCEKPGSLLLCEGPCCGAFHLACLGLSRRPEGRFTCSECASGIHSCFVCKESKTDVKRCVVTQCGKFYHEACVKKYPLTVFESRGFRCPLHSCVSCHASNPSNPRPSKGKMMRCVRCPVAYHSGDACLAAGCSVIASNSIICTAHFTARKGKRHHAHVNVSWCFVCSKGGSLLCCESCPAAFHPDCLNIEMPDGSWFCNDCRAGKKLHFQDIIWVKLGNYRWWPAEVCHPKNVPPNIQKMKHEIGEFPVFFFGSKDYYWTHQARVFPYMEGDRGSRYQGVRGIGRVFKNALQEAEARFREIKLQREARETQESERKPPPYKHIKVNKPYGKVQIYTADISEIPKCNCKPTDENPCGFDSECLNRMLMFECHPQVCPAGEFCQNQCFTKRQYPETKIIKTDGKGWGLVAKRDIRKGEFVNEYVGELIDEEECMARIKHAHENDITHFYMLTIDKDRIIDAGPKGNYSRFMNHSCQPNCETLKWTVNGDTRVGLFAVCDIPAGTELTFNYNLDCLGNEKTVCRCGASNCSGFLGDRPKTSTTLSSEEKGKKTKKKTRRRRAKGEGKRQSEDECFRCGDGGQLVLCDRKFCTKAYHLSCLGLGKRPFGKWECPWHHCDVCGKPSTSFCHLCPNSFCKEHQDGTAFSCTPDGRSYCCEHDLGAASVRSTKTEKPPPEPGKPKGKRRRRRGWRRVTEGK
Xi reactivation: activators of inactive X chromosome reactivation, primary screen, imaging, XiGFP fibroblasts, GFP high-content imaging, set 2. XiGFP mouse fibroblasts, % GFP-positive cells imaging, 3 d; cells co-treated with 5-aza-dC sensitizer; scaled so ellipticine positive control = 100%. activation, % at 7.58 µM. AID 743238, 2013. 360,000 tested, 0.055% active;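 active means mean normalized replicate activation at least 10% and every replicate at or above 10%; inconclusive means only one of the two criteria met; inactive means mean below 10% and not all replicates reach 10%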;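 further: 0% = median of on-plate neutral control wells and 100% = ellipticine 6 µM median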
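System: XiGFP fibroblasts, SV40-immortalized. Medium: DMEM plus 5-aza-dC sensitizer. Doses: single point. Timing: 3 d treatment, 15 min room-temperature fixation. Control set: ellipticine 6 µM.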
Wnt bcat act: Wnt/beta-catenin pathway activators, primary screen, cell-based, plate reader, single point; 300,000 tested, 1.2% active; Wnt/beta-catenin reporter cell assay, activator; activation, % at 9.35 µM; AID 743398, 2014; in the data active means activation above about 30%, passing the limit was not always enough; inconclusive means no clear call, values can overlap the other calls;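 further: 0% = neutral control wells and 100% = positive control wells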
esBAF inh: Bmi1 luciferase reporter increase in mESCs, primary screen, esBAF inhibitor project, mouse ES cells, Bmi1 luciferase knock-in, single point; 24 h; 100% = twice the neutral-well signal; AID 602393, 2012; 350,000 tested, 2% active; reporter increase, % at 12.5 µM; in the data active means activation above about 40%; inconclusive means no clear call, values can overlap the other calls;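 further: 0% = median of the plate's neutral control wells and 100% = double that signal; a rise in the Bmi1 reporter signal indicates esBAF inhibition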
* marks the source's active call; other numbers are inactive results; u = inconclusive; x = no result shown.

SMILES	MITF TRPM1 HTS	Casp6 inh	NSD2 HMT inh	Xi reactivation	Wnt bcat act	esBAF inh
CC(=O)Nc1ccc(C(=O)COC(=O)C2CC2)c(F)c1	125.8*	1.5	-2.5	0.0	38.1*	39.7
Nc1nc(-c2cc3ccccc3o2)cs1	102.3*	4.8	0.5	0.0	55.6*	u
Cc1cc(NC(=O)CSCc2ccccc2)no1	27.4	2.7	-19.0	-0.1	-2.4	x
COc1cccc(C#Cc2ccc([C@H]3[C@H]4CN(C(=O)Cc5cccnc5)CC(=O)N4[C@H]3CO)cc2)c1	x	5.3	x	0.1	x	x
COc1ccc(S(=O)(=O)N(C)C[C@H]2Oc3ccc(NS(=O)(=O)c4ccc(C)cc4)cc3C(=O)N([C@H](C)CO)C[C@@H]2C)cc1	x	-0.7	x	0.4	x	x
CCOc1ccc(CNc2ccc3c(c2)nc(C)n3C)cc1	24.9	x	6.3	x	x	x
O=C(c1ccc(-c2ccccc2Cl)o1)N1CCC1	u	-3.4	-0.7	-0.1	19.7	84.2*
CCNc1nc(N)c(C(=O)c2ccc(Cl)s2)s1	x	x	x	x	58.0*	43.3*
COc1cc(Cl)ccc1OCc1cc(C(=O)NCC(C)(C)N2CCOCC2)no1	38.2	0.0	-3.7	0.1	6.9	31.3
CC(C)Sc1ccc(C(=O)Nc2ccc(F)cc2F)cn1	u	-2.9	-6.0	0.0	49.4*	x
CCCC(=O)c1ccc(N2CCCC2)c(F)c1	68.2	x	-4.7	x	48.8*	u
CCc1ccccc1OCC(=O)Nc1ccc(N2CCCC2)cc1C	-1.3	-43.8	-0.5	37.5*	-2.7	3.7
COc1cc(N)c2ncccc2c1Cl	-0.1	55.6*	5.3	-0.2	3.6	1.0
CCOc1ccc(-n2c(COc3ccc(C)cc3)nnc2SCC(N)=O)cc1	x	x	x	x	71.2*	-1.8
C[C@H]1CN([C@@H](C)CO)C(=O)c2ccccc2-c2ccccc2CO[C@H]1CN(C)Cc1cccc(F)c1	x	-0.8	x	-0.8	x	0.7
Cn1c(NCc2ccccc2O)nc2ccccc21	u	-3.5	-2.1	x	13.4	52.7*
COc1cc(/C=N/N2CCOCC2)ccc1OCc1ccccc1	53.0	0.8	3.8	0.0	12.8	60.9*
CCN1CCN(c2cc(C)c3cc(NC(=O)c4cccc(OC)c4)ccc3n2)CC1	55.8	-12.8	x	0.3	18.0	12.8
O=C(c1ccc(-c2cccc(Cl)c2Cl)o1)N1CCOCC1	86.5*	15.1	-1.6	0.3	34.4*	39.3
O=C1CC(c2ccc3c(c2)OCCO3)Oc2ccccc21 (centres undefined)	103.7*	3.6	-4.1	0.0	u	84.4*
CCCNC(=O)N1CC2(CCN(Cc3ccc(F)cc3)CC2)c2c([nH]c3cc(OC)ccc23)[C@H]1CO	x	x	x	0.3	x	x
N#CC(=C1CCCC1)c1nc(-c2ccccc2O)cs1	67.5	x	-3.7	x	x	x
COc1ccc(Nc2nc(-c3cccnc3)cs2)c(OC)c1	57.2	-4.7	1.8	0.6	2.7	56.7*
COc1ccc(O)c(C(c2c(C)[nH][nH]c2=O)c2c(C)[nH][nH]c2=O)c1	-8.9	72.0*	x	0.2	1.3	x
Cc1nc(NC(=O)c2ccc3c(c2)OCO3)ccc1Br	128.6*	-1.4	0.6	-0.1	-3.4	x
SMILES	MITF TRPM1 HTS	Casp6 inh	NSD2 HMT inh	Xi reactivation	Wnt bcat act	esBAF inh
CCN(CC)CCn1c(NCc2ccc(C)o2)nc2ccccc21	5.7	x	0.1	x	x	x
CC(C)Oc1ccc(CN=C(N)N=C(N)N)cc1Cl	-8.9	-0.5	-0.8	0.0	-3.8	x
Cc1ccc(-c2nc(NC(=O)CSc3nnnn3-c3ccccc3)ns2)cc1	16.6	x	-0.6	x	-6.4	83.5*
O=C1c2ccccc2C(=O)N1CCC1=CCCCC1	31.1	x	3.5	x	x	54.2*
C[C@@H]1CN([C@@H](C)CO)C(=O)c2cc(NC(=O)c3ccccc3)ccc2O[C@@H](C)CCCCO[C@@H]1CN(C)Cc1ccncc1	x	1.7	x	0.1	x	-19.7
CCC(=O)Nc1ccc(C(=O)Nc2cccnc2)cc1	20.4	-0.6	-2.8	x	5.1	17.3
Cn1cc(Cl)c(C(=O)OCC(=O)Nc2nc(-c3ccc(Br)cc3)cs2)n1	74.9	x	-2.4	x	26.1	61.1*
COc1ccc(OCCNC(=O)c2ccccc2Cl)cc1	-6.6	0.1	-2.4	0.3	-0.3	-1.4
COc1cccc(C2Cc3ccccc3C(=O)O2)c1 (centres undefined)	17.8	x	-1.7	x	x	x
O=C(CCN1CCCCC1)N[C@@H]1CC[C@H](CCn2cc(-c3ccccc3)nn2)O[C@H]1CO	x	-8.5	x	-0.2	x	-2.1
Cc1ccc2oc(-c3cccc(NC(=O)c4ccccn4)c3)nc2c1	x	2.5	-4.6	0.0	37.3*	39.7
O=C(NCC1CCCO1)c1ccc(-c2ccccc2Cl)o1 (centres undefined)	130.2*	-0.6	4.8	0.0	-4.0	x
CCCNC(=O)C[C@H]1C[C@@H]2c3cc(NC(=O)CC4CC4)ccc3O[C@@H]2[C@@H](CO)O1	x	3.1	x	0.0	x	1.9
CC(C)NC(=O)Nc1ccc2c(c1)CC(=O)N(C)C[C@H](C)[C@H](CN(C)S(C)(=O)=O)O2	x	x	x	0.3	x	x
CC(C)(O)c1cn([C@@H]2C[C@@H]3O[C@@H](CO)CC[C@@H]3O[C@@H]2CCc2ccc(-c3ccncc3)cc2)nn1	x	52.3*	x	x	x	x
O=C(C[C@@H]1CC[C@H]2[C@@H](COC[C@H](O)CN2S(=O)(=O)c2cccc(Cl)c2)O1)Nc1ccccc1	x	-1.6	x	0.2	x	-0.3
COc1ccc(C(=O)Nc2ccc3c4c(cccc24)CC3)cc1	87.4*	x	-0.9	x	15.1	x
CC(C)C(=O)Nc1cccc(-c2csc(-c3ccccc3)n2)c1	65.8	0.5	x	0.1	-1.7	27.9
C[C@@H]1CN([C@@H](C)CO)C(=O)c2cc(NC(=O)Nc3ccccc3)ccc2O[C@@H](C)CCCCO[C@H]1CN(C)Cc1ccncc1	x	-2.8	x	0.6	x	x
O=C(CSc1nc(N2CCCCC2)nc(N2CCCCC2)n1)c1ccccc1	x	x	-0.9	x	0.1	-5.4
COc1ccc2c3c([nH]c2c1)[C@H](CO)N(C(=O)C1CCOCC1)CC31CN(C)C1	x	x	x	0.5	x	x
Cc1cc(NC(=O)CSCc2ccc([N+](=O)[O-])cc2)no1	-3.7	0.0	142.7*	0.0	-3.7	x
COc1cccc(C(=O)Nc2ccccc2)c1	x	x	-12.0	x	x	51.6*
COc1cc(C(=O)O/N=C(\N)c2cccc([N+](=O)[O-])c2)cc(OC)c1OC	11.5	-0.9	-2.7	-0.1	-0.6	-1.6
CC(C)C(=O)Nc1ccc(-c2csc(-c3ccccc3)n2)cc1	138.9*	x	-0.5	x	x	71.1*
